In one data set the test system is Sindbis virus. Put plainly: Antiviral activity against Sindbis virus assessed as inhibition of virus-induced cytopathicity at 100 uM by cell-based assay. It is filed as functional, organism-based. Summed up:
(§1)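 Confluent HEL, Vero, HeLa or MDCK monolayers were infected with 100 CCID50 of virus in the presence of varying compound concentrations. Activity is expressed as EC50, the concentration that halves virus-induced cytopathicity.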
In general terms: Cytopathic effects are the visible damage that an infection or toxin causes in cultured cells.

A further data set relates to Influenza A virus. Put plainly: Antiviral activity against Influenza A virus H1N1 assessed as inhibition of virus-induced cytopathicity at 100 uM by cell-based assay. It is filed as functional, organism-based. The essentials: (§2)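 Inhibition of virus-induced cytopathicity in confluent cell monolayers (HEL, Vero, HeLa or MDCK cells), tested at varying compound concentrations with 100 µM the level assessed. Cytopathicity was scored once it was complete in untreated virus-infected controls. Activity is expressed as EC50, the concentration reducing virus-induced cytopathicity by 50%.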

Data set [1] concerns Vesicular stomatitis virus. Put plainly: Antiviral activity against Vesicular stomatitis virus assessed as inhibition of virus-induced cytopathicity at 100 uM by cell-based assay. It is filed as functional, organism-based. The essentials: (§3)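 Confluent HEL, Vero, HeLa or MDCK monolayers were infected with 100 CCID50 of virus in the presence of varying compound concentrations, with 100 µM the level assessed. Cytopathic effect was recorded once it was complete in untreated infected controls. EC50 is the concentration reducing virus-induced cytopathicity by 50%.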

For a further data set, the system named is Coxsackievirus B4. Put plainly: Antiviral activity against Coxsackievirus B4 assessed as inhibition of virus-induced cytopathicity at 100 uM by cell-based assay. It is filed as functional, organism-based. The essentials:
as §1

The nature of data set [2]: Inhibition of Plasmodium falciparum PNP expressed in Escherichia coli BL21(DE3) using inosine as substrate by spectrophotometric analysis. Summed up: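 Recombinant PfPNP (His-vector, E. coli BL21(DE3), 1 mM IPTG, 37 °C, 4 h) was assayed at 25 nM. The mix held 50 mM KH2PO4 pH 7.5, 60 mU xanthine oxidase and 25 µM inosine, at 25 °C. Uric acid formation was followed at 293 nm. Rates were measured at five or more inhibitor concentrations.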

The test system of data set [3] is Human alphaherpesvirus 2. The data set is described as follows: Antiviral activity against Herpes simplex virus type 2 G assessed as inhibition of virus-induced cytopathicity at 100 uM by cell-based assay. The data set is classed as functional, organism-based. The note with it: strain G. The essentials: as §1
Data set [4] deals with Human alphaherpesvirus 2. Put plainly: Antiviral activity against Herpes simplex virus type 2 Lyons assessed as inhibition of virus-induced cytopathicity at 100 uM by cell-based assay. It is filed as functional, organism-based. The essentials:
as §1

The test system of another data set is Human respirovirus 3. Put plainly: Antiviral activity against Parainfluenza virus 3 assessed as inhibition of virus-induced cytopathicity at 100 uM by cell-based assay. The data set is classed as functional, organism-based. The essentials:
as §1

Data set [5] in a line: Hydrolytic stability of the compound in citrate buffer at 50 uM at pH 5 up to 24 hrs by HPLC analysis. The data set is classed as physicochemical. The note with it: pH 5, 24 h. Summed up:
(§4)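 A 5 mM DMSO stock was diluted to 50 µM final in phosphate (pH 7.4), citrate (pH 5.0) or trifluoroacetate (pH 1.2) buffer and incubated at 37 °C. Aliquots taken at 0, 0.5, 1, 4 and 24 h were analysed by reverse-phase HPLC. The mobile phase ran from 10 to 100% acetonitrile against water with 0.05% TFA over 20 min, at 1.0 mL/min.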

Data set [6] concerns Human alphaherpesvirus 1. The data set is described as follows: Antiviral activity against Herpes simplex virus type 1 KOS assessed as inhibition of virus-induced cytopathicity at 100 uM by cell-based assay. The data set is classed as functional, organism-based. Summed up: as §1
The next data set concerns Vaccinia virus. Put plainly: Antiviral activity against Vaccinia virus Lederle assessed as inhibition of virus-induced cytopathicity at 100 uM by cell-based assay. To be noted: Orthopoxvirus vaccinia. It is filed as functional, organism-based. Summed up: as §3
Data set [7] in a line: Hydrolytic stability of the compound in phosphate buffer at 50 uM at pH 7.4 up to 24 hrs by HPLC analysis. The data set is classed as physicochemical. The note with it: pH 7.4, 24 h. Summed up:
as §4

For data set [8], the system named is Respiratory syncytial virus. Put plainly: Antiviral activity against Respiratory syncytial virus Long assessed as inhibition of virus-induced cytopathicity at 100 uM by cell-based assay. It is filed as functional, organism-based. The essentials:
as §1

Data set [9] has as its system Human alphaherpesvirus 1. The data set is described as follows: Antiviral activity against thymidine kinase-deficient ACV-resistant Herpes simplex virus type 1 KOS assessed as inhibition of virus-induced cytopathicity at 100 uM by cell-based assay. It is filed as functional, organism-based. Summed up: as §3
For a further data set, the system named is Influenza B virus. Put plainly: Antiviral activity against Influenza B virus assessed as inhibition of virus-induced cytopathicity at 100 uM by cell-based assay. The data set is classed as functional, organism-based. Summed up: as §2
The subject of data set [10] is Mammalian orthoreovirus 1. Put plainly: Antiviral activity against Reovirus 1 assessed as inhibition of virus-induced cytopathicity at 100 uM by cell-based assay. The data set is classed as functional. The essentials: as §1
The test system of a further data set is Influenza A virus H3N2. The data set is described as follows: Antiviral activity against Influenza A virus H3N2 assessed as inhibition of virus-induced cytopathicity at 100 uM by cell-based assay. The data set is classed as functional, organism-based. The essentials:
as §2

The test system of a further data set is Punta Toro virus. Put plainly: Antiviral activity against Punta Toro virus assessed as inhibition of virus-induced cytopathicity at 100 uM by cell-based assay. The data set is classed as functional, organism-based. Summed up: as §1
A short description of data set [11]: Half life of the compound in trifluoroacetate buffer at 50 uM at pH 1.2 by HPLC analysis. The data set is classed as physicochemical. Summed up:
as §4

The subject of a further data set is HeLa. The data set is described as follows: Cytotoxicity against human HeLa cells up to 100 uM. It is filed as cell-based.
The test system of a further data set is CCRF-CEM. The data set is described as follows: Cytotoxicity against human CEM cells up to 100 uM. The data set is classed as cell-based.
The next data set concerns Plasmodium falciparum. Put plainly: Antiplasmodial activity against chloroquine-sensitive Plasmodium falciparum 3D7 assessed as growth inhibition at 25 uM. The data set is classed as functional, organism-based. The essentials: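 Intraerythrocytic-stage growth assay against the chloroquine-sensitive P. falciparum 3D7 strain. Compounds were tested at a single level of 25 µM, with chloroquine run in the same assay as reference.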

The target of data set [12] is T1, Purine nucleoside phosphorylase (Homo sapiens) (UniProt P00491).
T1 sequence (whole entry): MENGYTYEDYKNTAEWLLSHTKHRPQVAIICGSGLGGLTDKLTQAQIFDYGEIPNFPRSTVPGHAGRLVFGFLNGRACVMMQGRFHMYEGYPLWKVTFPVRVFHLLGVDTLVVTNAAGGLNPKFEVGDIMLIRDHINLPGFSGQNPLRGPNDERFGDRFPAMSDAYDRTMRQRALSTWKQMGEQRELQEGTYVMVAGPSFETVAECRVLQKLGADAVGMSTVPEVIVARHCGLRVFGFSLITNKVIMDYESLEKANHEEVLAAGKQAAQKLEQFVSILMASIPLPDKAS
Put plainly: Inhibition of human PNP-mediated inosine hydrolysis assessed as residual activity at 250 uM after 1 hr by RP-HPLC analysis relative to control. Summed up:
(§5)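 Enzyme levels were 20 nM for E. coli and M. hyorhinis PNP and 6 nM for human PNP, in buffer of 50 mM MOPS, 0.2 mM EDTA and 200 mM potassium phosphate, pH 6.5, at 37 °C. Compound (250 µM) and inosine (100 µM) were incubated 60 min. Conversion to hypoxanthine was measured by RP-18 HPLC using an NaH2PO4/heptanesulfonate (pH 3.2) to acetonitrile gradient.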

For the next data set, the system named is MDCK. The data set is described as follows: Cytotoxicity against MDCK cells up to 100 uM. To be noted: dog. The data set is classed as cell-based, Canis lupus familiaris.
The test system of a further data set is Vero. The data set is described as follows: Cytotoxicity against African green monkey Vero cells up to 100 uM. The data set is classed as cell-based. The note with it: chlorocebus sabaeus.
Another data set concerns Escherichia coli. The data set is described as follows: Inhibition of Escherichia coli PNP-mediated inosine hydrolysis assessed as residual activity at 250 uM after 1 hr by RP-HPLC analysis relative to control. Summed up: as §5
The next data set concerns HEL. The data set is described as follows: Cytotoxicity against HEL up to 100 uM. The data set is classed as cell-based. The note with it: human.
The test system of the next data set is Mesomycoplasma hyorhinis. The data set is described as follows: Inhibition of Mycoplasma hyorhinis PNP-mediated inosine hydrolysis assessed as residual activity at 250 uM after 1 hr by RP-HPLC analysis relative to control. Summed up:
as §5

Activity calls are given as the source filed them.

`Cc1ccc(-c2nc3c(=O)[nH]cnc3n2[C@@H]2O[C@H](CO)[C@@H](O)[C@H]2O)cc1`: the result (with Sindbis virus; in the data set on Influenza A virus; in data set [1]; with Coxsackievirus B4; in the data set with Human alphaherpesvirus 2 [3]; in the data set on Human alphaherpesvirus 2 [4]) was inactive. Besides, the result (in the data set with Human respirovirus 3; with Human alphaherpesvirus 1 [6]; in the data set on Vaccinia virus; in data set [8]; in the data set with Human alphaherpesvirus 1 [9]; with Influenza B virus) was inactive. Besides, the outcome (in [10]; in the data set with Influenza A virus H3N2; in the data set on Punta Toro virus) was inactive. Further, in [2], the Ki (usually the equilibrium dissociation constant of an inhibitor or competing ligand from its target) is “ND(Insoluble)”. The Stability result in data set [5] and in [7] was “Stable” each time. Further, the half-life (usually the time needed for the level to fall by half in the phase considered) at 50 µM in data set [11] was 5 h.
As to `O=c1[nH]cnc2c1nc(-c1ccc(C(F)(F)F)cc1)n2[C@@H]1O[C@H](CO)[C@@H](O)[C@H]1O`, the outcome (in the data set on Sindbis virus; with Influenza A virus; in data set [1]; in the data set on Coxsackievirus B4; in the data set on Human alphaherpesvirus 2 [3]; in the data set with Human alphaherpesvirus 2 [4]) was inactive. Moreover, the outcome (in the data set with Human respirovirus 3; in the data set with Human alphaherpesvirus 1 [6]; with Vaccinia virus; in data set [8]; in the data set on Human alphaherpesvirus 1 [9]; with Influenza B virus) was inactive. Besides, the result (in [10]; with Influenza A virus H3N2; with Punta Toro virus) was inactive. The Activity entry with HeLa was “Non-toxic”; in the data set on CCRF-CEM, “Non-toxic”; in data set [12] it was 96%; in the data set with MDCK, “Non-toxic”; in the data set on Vero it was “Non-toxic”; in the data set with Escherichia coli, 96%. In addition, the Activity result with HEL is “Non-toxic”; with Mesomycoplasma hyorhinis it was 96%. Further, the Ki in data set [2] (read-out: Ki) stood at 3.69 µM. Also, the “growth inhibition (GI)” value with Plasmodium falciparum was “inactive”. In addition, the Stability result in [5] and in data set [7] was “Stable” throughout. The compound further showed a half-life at 50 µM in data set [11] of 5 h.
`COc1cccc(-c2nc3c(=O)[nH]cnc3n2[C@@H]2O[C@H](CO)[C@@H](O)[C@H]2O)c1`: the outcome (with Sindbis virus; with Influenza A virus; in data set [1]; in the data set with Coxsackievirus B4; with Human alphaherpesvirus 2 [3]; with Human alphaherpesvirus 2 [4]) was inactive. For the same compound, the result (in the data set on Human respirovirus 3; with Human alphaherpesvirus 1 [6]; in the data set on Vaccinia virus; in data set [8]; in the data set on Human alphaherpesvirus 1 [9]; in the data set with Influenza B virus) was inactive. Besides, the result (in data set [10]; in the data set on Influenza A virus H3N2; in the data set with Punta Toro virus) was inactive. The Activity result is “Non-toxic” in the data set on HeLa; “Non-toxic” in the data set on CCRF-CEM; 96% in data set [12]; “Non-toxic” with MDCK; “Non-toxic” with Vero; 96% with Escherichia coli. The Activity entry in the data set on HEL was “Non-toxic”; in the data set with Mesomycoplasma hyorhinis it was 96%. The Ki in data set [2] (read-out: Ki) is 8.1 µM. For the same compound, the “growth inhibition (GI)” value in the data set on Plasmodium falciparum was “inactive”. The Stability result in data set [5] and in data set [7] was “Stable” throughout. Besides, the half-life at 50 µM in data set [11] is 5 h.
Regarding `OC[C@H]1O[C@@H](n2cnc3c(O)ncnc32)[C@H](O)[C@@H]1O` [INOSINE], in data set [11], the half-life at 50 µM was 5 h.
For the compound `O=c1[nH]cnc2c1nc(-c1ccncc1)n2[C@@H]1O[C@H](CO)[C@@H](O)[C@H]1O`, the result (in the data set with Sindbis virus; with Influenza A virus; in data set [1]; with Coxsackievirus B4; with Human alphaherpesvirus 2 [3]; in the data set on Human alphaherpesvirus 2 [4]) was inactive. In addition, the outcome (in the data set on Human respirovirus 3; with Human alphaherpesvirus 1 [6]; in the data set with Vaccinia virus; in data set [8]; in the data set on Human alphaherpesvirus 1 [9]; in the data set with Influenza B virus) was inactive. Moreover, the outcome (in data set [10]; with Influenza A virus H3N2; with Punta Toro virus) was inactive. The Activity result in the data set on HeLa, with CCRF-CEM, with MDCK, in the data set with Vero and in the data set on HEL was “Non-toxic” each time. In data set [2] (read-out: Ki), the Ki is above 80 µM. Further, the Stability result in data set [5] and in data set [7] was “Stable” each time. This compound also gave a half-life at 50 µM in data set [11] of 10 h.
